# High-throughput results (PubChem)
# The list is not random: actives were taken first. Their share in the collection is about 4.4%.
# GRIN3A LBD mod = NR3A (human) ligand-binding domain modulation; NR3A LBD differential scanning fluorimetry, Tm shift; 0% = protein alone, 100% = glycine-bound protein; AID 1259313; hit rate 2.5% among 340,000; Tm shift relative to glycine control, % at 25 µM;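 active means melting temperature shift of at least 10% of the positive control shift, at one fixed dose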
# EBI2 antag = EBI2 (human) antagonism. EBI2 beta-arrestin recruitment, luminescence, 7a,25-OHC stimulated. inhibition, % at 5 µM. hit rate 0.81% among 360,000; in the data active means inhibition above about 38%;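 further: enzyme fragment complementation signal reports receptor beta-arrestin coupling in cells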
# Target sequence (P32249 whole entry, looked up, the tested form may be a part): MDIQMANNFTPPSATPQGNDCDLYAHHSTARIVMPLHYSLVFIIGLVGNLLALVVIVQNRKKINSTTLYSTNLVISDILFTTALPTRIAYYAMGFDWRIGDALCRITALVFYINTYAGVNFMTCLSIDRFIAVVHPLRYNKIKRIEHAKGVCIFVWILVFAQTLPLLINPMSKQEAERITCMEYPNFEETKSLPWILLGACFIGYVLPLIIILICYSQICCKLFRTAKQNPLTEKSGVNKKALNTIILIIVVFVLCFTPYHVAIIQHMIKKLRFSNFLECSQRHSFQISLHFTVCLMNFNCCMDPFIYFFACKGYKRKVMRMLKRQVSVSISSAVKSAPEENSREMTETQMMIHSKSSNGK
# SENP1 FRET inh = blocks the human SENP1 SUMO protease catalytic domain. recombinant SENP1 catalytic domain, CyPet-SUMO1-YPet FRET cleavage. hit rate 0.21% among 360,000. inhibition, % at 10 µM. Q9P0U3. AID 624204;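 active means inhibition at least 30% at 10 µM, raw YFP signal under a set limit, fluorescence ratio 0.5 to 1.5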
# Target sequence (Q9P0U3 419-644 limits assumed): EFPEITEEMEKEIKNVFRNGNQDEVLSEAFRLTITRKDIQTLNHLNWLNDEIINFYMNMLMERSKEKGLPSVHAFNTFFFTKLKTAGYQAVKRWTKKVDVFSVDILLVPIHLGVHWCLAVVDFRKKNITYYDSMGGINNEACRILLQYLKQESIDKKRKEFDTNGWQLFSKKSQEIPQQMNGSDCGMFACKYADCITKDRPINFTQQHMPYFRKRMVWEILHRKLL
#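 Assay system: hSENP1 catalytic domain, recombinant. Amount: SENP1 enzyme, 20 pM final. Schedule: 50 min reaction, RT, dark. Technique: FRET, CFP and YFP emission. Control set: no-enzyme wells low, DMSO-plus-enzyme wells high control.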
# MPTP inh = permeability transition pore inhibition | isolated mouse mitochondria, Ca2+ swelling absorbance, 30 min | inhibition, % at 10 µM | hit rate 1.4% among 360,000 | AID 602449;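 active means inhibition of 50% or more, scaled per plate between neutral and stimulator controls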
# EBI2 conf = confirmation of human EBI2 receptor antagonists | shares compounds with EBI2 antag | hit rate 29% among 2,400 | inhibition, % at 5 µM | AID 651997 | EBI2 beta-arrestin luminescence, 7a,25-OHC antagonism;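 active means inhibition of at least 50%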
# EBI2 ag = activates EBI2, counter-screen for EBI2 antagonists | shares compounds with EBI2 antag | EBI2-expressing cells, agonist mode, luminescence, 60 min; 0% vehicle, 100% 7α,25-dihydroxycholesterol control | activation, % at 5 µM | 2,400 tested, under 10 active | AID 652000;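 active means activation of at least 50%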
# bGal counter = inhibits E. coli beta-galactosidase, counter-screen for EBI2 antagonists. shares compounds with EBI2 antag. purified beta-galactosidase, luminescent Galacton Star, 15 min. inhibition, % at 5 µM. hit rate 1% among 2,400. AID 652176;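 active means replicate-average signal at least 3 plate SD below neutral wells, shown as high inhibition, flagging enzyme-inhibiting false positives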;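 further: higher means stronger loss of beta-gal luminescence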
# Numbers stand for hits; – = inactive; · = no result given.
SMILES,GRIN3A LBD mod,EBI2 antag,SENP1 FRET inh,MPTP inh,EBI2 conf,EBI2 ag,bGal counter
COc1cc(NC(=O)COC(=O)CNC(=O)C2CCCCC2)cc(OC)c1,–,–,–,–,·,·,·
COc1ccc(Cn2c(=O)c3cccnc3n(Cc3ccc([N+](=O)[O-])cc3)c2=O)cc1,–,47,–,–,–,–,–
CCCOc1ccc(C(=O)N2CCN(c3ccc(NC(=O)CC)cc3Cl)CC2)cc1,–,70.1,–,–,59.5,–,–
Cc1ccc(N2CC(C(=O)Nc3ccc(S(=O)(=O)N4CCCC4)cc3)CC2=O)cc1 (centres undefined),–,55,–,–,–,–,–
COC(=O)C1CCN(C(=O)/C=C/c2ccccc2)CC1,–,66,–,–,50,–,–
FC(F)(F)c1cccc(Cn2cnc(NC(=S)NCCc3ccccc3)n2)c1,–,54,–,–,–,–,–
O=C(COC(=O)c1cc(-c2cccs2)nc2ccccc12)NC1CCS(=O)(=O)C1 (centres undefined),–,–,–,–,·,·,·
CCOC(=O)[C@H]1[C@H]2COc3ccc(OC)cc3[C@@H]2N2C(=O)c3ccccc3NC(=O)[C@@]12C,–,–,–,–,·,·,·
Cc1ccc(OCC(=O)Nc2ccc(N3CCN(C(=O)c4ccc(C)cc4)CC3)cc2)cc1,–,57.4,–,–,–,–,–
O=C(Cc1ccccc1)Nc1cccc(-c2nnc(-c3ccco3)o2)c1,–,–,–,–,·,·,·
CC(C)=CCC(C)(C)CNC(=O)NC1CCCCC1,–,–,–,–,·,·,·
O=C(N/N=C/c1ccco1)c1cc([N+](=O)[O-])cc([N+](=O)[O-])c1,–,–,–,–,·,·,·
CCCCn1nnnc1C1(C)CCC(=O)N1CCc1ccc(OC)c(OC)c1 (centres undefined),·,–,–,–,·,·,·
O=C(COc1ccc(Cl)cc1)N1CCN(C(=O)c2cccs2)CC1,–,80,–,–,–,–,–
O=C(COc1ccc(Cl)cc1)N1CCN(C(=O)c2cccc(F)c2)CC1,–,86,–,–,68,–,–
Cc1ccc(S(=O)(=O)N2CCN(CC(=O)N/N=C/C=C/c3ccccc3)CC2)cc1,–,42.6,–,–,–,–,–
COc1ccc(OCC(=O)Nc2ccc(OC)c(S(=O)(=O)N3CCCCC3)c2)cc1,–,–,–,–,·,·,·
CCOC(=O)C1(O)CC(C)=NN1C(=O)c1cccc(Cl)c1 (centres undefined),–,–,–,–,·,·,·
C=CCc1cccc(CNc2nc3ccccc3n2CC)c1O,–,–,–,–,·,·,·
Cc1ccc(C(=O)C2CCN(C(=O)c3ccc(C)cc3)CC2)cc1,–,57,–,–,–,–,–
Clc1ccc(COc2ccccn2)c(Cl)c1,–,–,–,–,·,·,·
O=C(Nc1cnn(C23CC4CC(CC(C4)C2)C3)c1)c1cc(-c2ccccc2)on1,–,63.4,–,–,–,–,–
CN(Cc1ccccc1)C(=O)CCS(=O)(=O)c1ccc2c(c1)oc(=O)n2C,–,–,–,–,·,·,·
COc1cccc(OCc2nnc(SCC(=O)N3c4ccccc4Sc4ccc(Cl)cc43)o2)c1,–,53,–,–,–,–,–
O=C1c2ccccc2C(=O)N1CC(O)COc1cccc2ccccc12 (centres undefined),·,–,–,–,·,·,·
SMILES,GRIN3A LBD mod,EBI2 antag,SENP1 FRET inh,MPTP inh,EBI2 conf,EBI2 ag,bGal counter
NS(=O)(=O)c1ccc(CCNC(=O)COC(=O)CCSc2ccc(Cl)cc2)cc1,–,–,–,–,·,·,·
CCCCn1c(N)c(N(CC)C(=O)COc2ccc(C#N)cc2)c(=O)[nH]c1=O,–,–,–,–,·,·,·
O=C(Nc1ccc(S(=O)(=O)N2CCCCC2)cc1)C1CC(=O)N(c2ccc(Cl)cc2)C1 (centres undefined),–,89,–,–,56,–,–
O=C(COc1cccc(Cl)c1)N/N=C\c1cc2ccccc2nc1Cl,–,53,–,–,–,–,–
CSc1ccccc1NC(=O)Cc1ccccc1,–,–,–,–,·,·,·
Cc1cc(Cl)cc(Cl)c1OCCOc1cccc2cccnc12,–,56.3,–,–,–,–,–
O=C(c1cccs1)N1CCN=C1SCc1ccc(F)cc1,–,–,–,–,·,·,·
COc1ccc(OC)c2c(=O)cc(C(=O)O)[nH]c12,–,–,–,–,·,·,·
COc1ccc(CCNc2cc(-c3ccccc3)nc3ncnn23)cc1,–,45,–,–,–,–,–
CC[C@H]1c2[nH]c3ccccc3c2C[C@@H]2C(=O)N(c3ccc(F)cc3)C(=O)N21,–,49,–,–,–,–,–
Nc1nncn1C(=O)c1ccc(Cl)cc1Cl,–,–,–,–,·,·,·
CCc1nnc(NC(=O)c2ccc(Br)o2)s1,–,–,–,–,·,·,·
CC(C)(C)c1ccc(Cn2cnc(-c3ccc([N+](=O)[O-])cc3)c2)cc1,–,51,–,–,–,–,–
Cc1ccc(S(=O)(=O)c2c(N)n(/N=C/c3ccco3)c3nc4ccccc4nc23)cc1,–,41.0,–,–,55.0,–,–
O=C(c1cc2ccccc2o1)N1CCN(c2cccc(Cl)c2)CC1,–,54,–,–,58,–,–
O=C(CN1C(=O)NC2(CCCC2)C1=O)Nc1nc(-c2ccc(F)cc2)cs1,–,–,–,–,·,·,·
O=C(O)c1cccc2c1Cc1cc(Cl)ccc1-2,–,–,–,–,·,·,·
CCCC(C(=O)NNC(=O)c1ccncc1)c1ccccc1 (centres undefined),–,–,–,–,·,·,·
O=C(CN1C(=O)C2CC=CCC2C1=O)Nc1nc2ccccc2s1 (centres undefined),–,–,–,–,·,·,·
CC(C)(C)c1nnc(N/N=C/c2ccc(Br)cc2)n(N)c1=O,–,92,–,–,80,–,–
Oc1ccc(C[C@H]2CNC(=S)N2CC2CCCN2C[C@H](Cc2ccc(O)cc2)N2C[C@H](Cc3ccccc3)N(CCc3ccccc3)C2=S)cc1 (some centres undefined),12,42,–,–,–,–,–
COc1cccc(-c2cc(C(=O)N3CCN(Cc4ccccc4)CC3)no2)c1,–,51.1,–,–,–,–,–
O=S(=O)(Nc1nc2ccccc2nc1NCC1CCCO1)c1cc(Cl)ccc1Cl (centres undefined),–,–,–,–,·,·,·
Cc1ccc(S(=O)(=O)N(C)CC(=O)Nc2cc(C)ccn2)cc1,–,–,–,–,·,·,·
CN1CCN(C(=O)/C=C/c2ccc([N+](=O)[O-])cc2)CC1,–,–,–,–,·,·,·
CCCN(C(=O)CSc1n[nH]c(-c2ccc(OC)cc2)n1)c1c(N)n(Cc2ccccc2)c(=O)[nH]c1=O,–,–,–,–,·,·,·
CS(=O)(=O)N1CCN(C(=O)c2ccc(-c3ccccc3)cc2)CC1,–,70,–,–,–,–,–
O=C(/C=C/c1cccc(Cl)c1)N1CCC(Cc2ccccc2)CC1,–,70,–,–,51,–,–
CCCc1nc2oc3cc(OC)ccc3c(=O)c2c(=O)n1Cc1ccco1,–,–,–,–,·,·,·
Cc1cc(C)c2oc(C(=O)N3CCN(Cc4ccccc4)CC3)cc(=O)c2c1,–,58,–,–,–,–,–
